PP1 counter – PP1-alpha (human) inhibition in PP5 counter-screen; P62136; purified PP1alpha, OMFP fluorescence; inhibition, % at 6.7 µM; 320,000 tested, 0.9% active; AID 2235;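 active means inhibition above the mean inhibition of all tested compounds plus 3 SD, computed separately for each screening campaign, cut at about 15% in these data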
Target sequence (P62136 whole entry, looked up): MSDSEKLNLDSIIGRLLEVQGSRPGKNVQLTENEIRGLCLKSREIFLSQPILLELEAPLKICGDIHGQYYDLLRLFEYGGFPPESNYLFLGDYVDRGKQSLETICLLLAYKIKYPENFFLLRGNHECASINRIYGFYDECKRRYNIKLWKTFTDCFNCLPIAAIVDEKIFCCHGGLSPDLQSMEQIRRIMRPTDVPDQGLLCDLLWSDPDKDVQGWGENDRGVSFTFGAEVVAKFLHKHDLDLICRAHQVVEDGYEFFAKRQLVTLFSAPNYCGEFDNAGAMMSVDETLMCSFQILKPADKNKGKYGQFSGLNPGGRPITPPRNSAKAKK
UBC13 inh – human UBC13 polyubiquitination inhibition. P61088. UBC13 polyubiquitin chain formation, TR-FRET. inhibition, % at 20 µM. 330,000 tested, 0.47% active; in the data active means inhibition above about 45%, passing the limit was not always enough; inconclusive means no clear call, values can overlap the other calls
p-CIP stab down – compounds decreasing mouse p/CIP protein stability. Q05BA5. F442A p/CIP-EGFP cells, EGFP fluorescence, 16 h. decrease of EGFP signal, % at 10 µM. 290,000 tested, 0.01% active;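 active means EGFP signal decrease of at least 30% at 10 µM or well 3 SD below plate mean, unless failing retest; inactive means the rest, including hits failing retest or dose response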
T cruzi repl – T. cruzi replication inhibition | T. cruzi beta-gal in NIH3T3, luminescence, 90 h | inhibition, % (no concentration beside the values) | 300,000 tested, 1.4% active | AID 1885;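 active means mean inhibition across valid replicates above about 55%, limit read from the data; inconclusive means mean below that limit but half or more replicates reach it; inactive means mean below it, under half of replicates reach it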;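 further: signal also drops with host cell toxicity which is not excluded here; 0% = plate median of DMSO wells and 100% = zero luminescence signal; higher percent means less beta-gal luminescence so fewer parasites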
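System: mouse NIH/3T3 fibroblasts infected with β-gal-expressing T. cruzi Tulahuen C4 / Input: NIH/3T3 cells, 5,000 per well / Buffer or medium: Low-serum DMEM with 2% FBS / Probe or stimulus: 5000 reporter trypomastigotes per well / Schedule: ≥90 h infection period, 3 h prior cell attachment / Measured by: GalScreen luminescence, 60 min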
AI-2 QS mod – Vibrio harveyi AI-2 quorum sensing modulation; AID 2094; activity change, % at 7.5 µM; Vibrio harveyi JMH597 AI-2 luminescence/OD600 ratio, 9 h; hits give low values; strain lacks LuxN and CqsS sensors; 0 = neutral-control median; 300,000 tested, 0.4% active; in the data active means activity change below about -75%, passing the limit was not always enough; inconclusive means no clear call, values can overlap the other calls;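 further: luminescence divided by OD600 gain over 9 h not by final OD600 alone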
Casp3 UBC13 ctr – caspase-3 inhibition (UBC13 counter-screen); 1,400 tested, 4% active; inhibition, % at 20 µM; AID 488856; Recombinant caspase-3, Caspase-Glo 3/7 luminescence, 60 min; shares compounds with UBC13 inh;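 active means mean inhibition across replicates above about 26%, limit read from the data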;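 further: plate controls were DMSO with caspase-3 for no effect and DMSO wells lacking enzyme for full effect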
Target sequence (P42574 whole entry, looked up): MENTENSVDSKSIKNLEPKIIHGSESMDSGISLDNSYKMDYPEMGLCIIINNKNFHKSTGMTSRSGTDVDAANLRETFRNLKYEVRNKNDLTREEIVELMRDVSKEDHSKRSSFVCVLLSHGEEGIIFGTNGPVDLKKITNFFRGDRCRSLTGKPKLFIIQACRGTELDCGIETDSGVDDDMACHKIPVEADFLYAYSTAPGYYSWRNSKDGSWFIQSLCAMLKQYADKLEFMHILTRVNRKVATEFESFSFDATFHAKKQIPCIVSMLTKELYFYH
UBC13 conf – confirmation of human UBC13 polyubiquitin inhibitors. shares compounds with UBC13 inh. UBC13 polyubiquitination, TR-FRET, biochemical. inhibition, % at 10 µM. 1,400 tested, 68% active. AID 488859; in the data active means inhibition above about 45%; inconclusive means no clear call, values can overlap the other calls
* = called active by the depositor; ? = inconclusive; · = not tested or not shown. An excerpt weighted towards active compounds, which were near 2.8% of everything screened.

SMILES	PP1 counter	UBC13 inh	p-CIP stab down	T cruzi repl	AI-2 QS mod	Casp3 UBC13 ctr	UBC13 conf
C1CCC(C(CC2CCCCN2)C2CCCCC2)CC1 (stereo unspecified)	1	80*	0	56*	27	0	66*
NC(=O)CCCn1c(C(=O)c2cc(Cl)c(N)c(Cl)c2)c2ccc([N+](=O)[O-])cc2[n+]1[O-]	3	82*	·	50	10	1	78*
COc1ccc(C)cc1C(=O)CCC(=O)NCCc1ccc(S(N)(=O)=O)cc1	-4	4	6	3	19	·	·
COc1ccc2c(c1)CCC/C2=N\NC(=O)c1ccoc1C	8	·	-19	11	15	·	·
Cc1ccccc1[C@@H](NC(=O)OC(C)(C)C)C(=O)OC(C)(C)C	-1	-15	·	·	·	·	·
CCC[C@@H](CN1CCC[C@H]1CN1C(N)=NC[C@H]1CC(C)C)N1C[C@@H](Cc2ccccc2)N(CCCC2CCCC2)C1=N	·	77*	·	·	·	-1	83*
CCc1nc2ccccc2c(C(=O)OCc2nc3ccccc3c(=O)[nH]2)c1C	·	62*	·	·	·	1	58*
Cc1ccc(-n2ncc3c2CC(C)(C)CC3NC(=O)c2ccncc2)cc1 (stereo unspecified)	4	6	2	2	7	·	·
CCOC(=O)c1c(C)n(-c2ccc(C)cc2)c2ccc(OCC(O)CNCCCO)cc12 (stereo unspecified)	-1	62*	-8	·	-16	0	64*
O=C1/C(=C/c2ccco2)CCc2ccccc21	0	-15	-10	1	17	·	·
CN(Cc1ccc(Cl)c(Cl)c1)C(=O)c1cccc(S(=O)(=O)N2CCN(Cc3ccccc3)CC2)c1	1	86*	·	·	·	2	104*
Cn1c(=O)cc(OCCCC(=O)NCCN2CCN(c3ccccc3F)CC2)c2ccccc21	3	57*	-20	10	-5	0	38
Cc1ccc(N(C(=O)Cc2cccs2)C(C(=O)NC2CCCC2)c2ccncc2)cc1 (stereo unspecified)	-2	-9	-18	12	10	·	·
C#CCOCCOCCOCCNc1nc(N2CCN(C(=O)[C@H]([C@@H](C)CC)n3cc(CCCN=C(N)N)nn3)CC2)nc(N2CCN(C(=O)[C@H](CCCCN)n3cc(CCCC)nn3)CC2)n1	7	71*	3	-10	2	0	47*
CN1CCN(CC/C=C2/c3ccccc3Sc3ccc(S(=O)(=O)N(C)C)cc32)CC1	2	55*	-6	29	10	1	26
COc1cccc(-c2sc3ccccc3c2-c2ccc(OCCN3CCCCC3)cc2)c1	·	69*	·	·	·	-2	62*
CN(C(=O)Cc1csc(-c2ccccc2)n1)c1c(N)n(Cc2ccccc2)c(=O)[nH]c1=O	-4	0	·	5	12	·	·
Cc1ccccc1-n1nnnc1SCC(=O)NCC1CCCO1 (stereo unspecified)	-2	-17	1	-7	16	·	·
CCN1CCN(Cc2ccc(NC(=O)c3ccc(C)c(NC(=O)c4nccn4C)c3)cc2C(F)(F)F)CC1	-1	-2	-22	11	7	·	·
O=C(COc1ccccc1)Nc1ccc(S(=O)(=O)Nc2ccccn2)cc1	0	-7	-21	-8	-62	·	·
CCc1[nH]nc(C(=O)NC2CCCc3c2cnn3-c2cc(C)cc(C)c2)c1C (stereo unspecified)	-6	11	14	9	37	·	·
CN(C)C(CNC(=O)c1coc2ccccc2c1=O)c1ccccc1 (stereo unspecified)	1	56*	16	-20	26	12	59*
CCC(=O)N1c2ccc(C)cc2C2=NNC(=S)NC21O (stereo unspecified)	-1	47*	4	9	1	3	-13
CCOc1ccc(OCCN2CCCCC2)cc1	4	-6	-4	19	11	·	·
Cc1cccc(NC(=O)CNC(=O)CCc2nc3sc4c(c3c(=O)[nH]2)CCCC4)c1C	-1	6	·	3	21	·	·
SMILES	PP1 counter	UBC13 inh	p-CIP stab down	T cruzi repl	AI-2 QS mod	Casp3 UBC13 ctr	UBC13 conf
O=C(NC(=S)Nc1ccccc1)c1ccc(Br)o1	1	-1	-4	-6	8	·	·
CCOC(=O)c1sc(NC(=O)c2ccco2)nc1C	0	11	-1	·	12	·	·
CCc1nnc(NS(=O)(=O)c2ccc(NC(=S)NC(=O)/C=C/c3ccc([N+](=O)[O-])cc3)cc2)s1	2	-8	-4	-1	30	·	·
NC(N)=NCCCC(NC(=O)c1ccccc1)C(=O)Nc1ccc2ccccc2c1 (stereo unspecified)	2	48*	·	·	·	-1	30
O=C1NCCCCC1NS(=O)(=O)c1ccc(Cl)cc1 (stereo unspecified)	-4	8	-4	-2	14	·	·
COc1ccccc1NC(=O)COc1cccnc1[N+](=O)[O-]	·	46*	·	·	·	0	27
Cc1cc(C(=O)NNC(=O)/C=C/c2ccco2)c(C)o1	·	-1	·	·	·	·	·
CCNC(=O)c1ccccc1NC(=O)c1cccc(S(=O)(=O)N2CCC(C)CC2)c1	3	67*	-1	29	-6	-2	75*
O=C(NCCN1CCN(c2ccccc2)CC1)c1ccc2c(c1)[nH]c(=S)n1c3ccccc3nc21	0	47*	-7	-14	35	2	?
COc1ccc(-c2ccc(C#N)c(SCC(=O)OCc3ccccc3)n2)cc1OC	-3	?	-8	-9	24	·	·
Cc1ccccc1Nc1c(-c2ccccn2)nc2c(C)cccn12	13	10	4	42	30	·	·
Cc1ccc(NC(=O)CCCc2nc3ccccc3s2)c(O)c1	-1	2	14	-3	30	·	·
C#CCOCCOCCOCCNc1nc(N2CCN(C(=O)[C@H](CCCCN)n3cc([C@@H](N)CC(C)C)nn3)CC2)nc(N2CCN(C(=O)[C@H](Cc3ccc(O)cc3)n3cc([C@@H](N)CC(C)C)nn3)CC2)n1	7	37	-7	-15	5	·	·
O=C1c2cccc3cccc(c23)N1Cc1cccc(F)c1	-3	76*	-7	20	-5	-2	90*
O=C(Nc1ccc(F)c(Cl)c1)C1CCN(c2ncnc3c2nc2n3CCCCC2)CC1	0	74*	-4	8	29	6	75*
O=C(CCSCCC(=O)NCc1ccc(F)cc1)NCc1ccc(F)cc1	0	18	8	-10	11	·	·

Bioassay records (PubChem BioAssay)
